Published values pooled from the literature.
Lines come from different studies, so protocols differ.

NCCC(=O)NCc1ccccc1 — IC50 (DH82; NO release; inhibitor; Griess; 24 h; LPS-stimulated): 158 µM
CCOc1nc(-c2cccc(O)c2)cc(-c2cc3cc(Cl)ccc3nc2N2CCOCC2)c1C#N — IC50 (NFS-60; cell growth or viability; MTT; 72 h): 0.113 µM
NC(=O)c1ccncc1 — IC50 (DH82; PGE2 release; inhibitor; ELISA; 24 h; LPS-stimulated): > 200 µM
COc1ccc(-c2cc(-c3cccc(Br)c3)c3c(=O)n(C)c(=O)n(C)c3n2)cc1 — IC50 (HCT-116; cell growth or viability; MTT; 48 h): 7.88 µM
CC1(C)CCC(CN2CCN(c3ccc(C(=O)NS(=O)(=O)c4ccc(NCC5CCOCC5)c([N+](=O)[O-])c4)c(Oc4cnc5[nH]ccc5c4)c3)CC2)=C(c2ccc(Cl)cc2)C1 — IC50 (DOHH-2; cell growth or viability; ATP luminescence; 48 h): 0.077 µM
COc1cc2c(cc1OC)-c1cc3ccc(OC)c(OCCN)c3c[n+]1CC2 — IC50 (PC-9; cell growth or viability; MTT; 72 h): > 80 µM
COc1ccc(-c2cc(-c3cc(OC)ccc3OC)c3c(=O)[nH]c(=O)[nH]c3n2)cc1 — IC50 (HCT-116; cell growth or viability; MTT; 48 h): 11.8 µM
CCCOc1nc(-c2cccc(O)c2)cc(-c2cc3ccccc3nc2N2CCOCC2)c1C#N — IC50 (NFS-60; cell growth or viability; MTT; 72 h): 0.151 µM
CCNCCCn1c2c(c3cc(OC)c(OC)cc3c1=O)C(=O)c1cc3c(nc1-2)OCO3 — IC50 (Raji; cell growth or viability; MTS; 72 h): 0.125 µM
C=C(F)C(=O)N1CCN(c2nc(OC[C@@H]3CCCN3C)nc3c2CCN(c2cccc4cccc(Cl)c24)C3)C[C@@H]1CC#N — IC50 (AGS; cell growth or viability; ATP luminescence; 3D culture): > 1 µM
COCCC(=O)NCc1ccccc1 — IC50 (DH82; NO release; inhibitor; Griess; 24 h; LPS-stimulated): 171 µM
Cc1nc2cccc(N)c2c(=O)n1C1CCC(=O)NC1=O (stereo not drawn) — IC50 (NCI-H929; cell growth or viability; CCK-8; 96 h): < 0.33 µM
O=C(CCO)NCc1ccccc1 — IC50 (DH82; NO release; inhibitor; Griess; 24 h; LPS-stimulated): 57.5 µM
COc1cc2c3c(n(CCCn4ccnc4)c(=O)c2cc1OC)-c1nc2c(cc1C3=O)OCO2 — IC50 (Raji; cell growth or viability; MTS; 72 h): 0.204 µM
CCCOc1nc(-c2cccc(O)c2)cc(-c2cc3cc(OC)ccc3nc2N2CCOCC2)c1C#N — IC50 (NFS-60; cell growth or viability; MTT; 72 h): 0.0646 µM
O=C(CCNNC(=O)c1ccncc1)NCc1ccccc1 — IC50 (DH82; PGE2 release; inhibitor; ELISA; 24 h; LPS-stimulated): > 200 µM
CCOc1nc(-c2cccc(O)c2)cc(-c2cc3ccccc3nc2N2CCOCC2)c1C#N — IC50 (NFS-60; cell growth or viability; MTT; 72 h): 0.085 µM
Cn1nnc2c(C(N)=O)ncn2c1=O — IC50 (U-87 MG; cell growth or viability; trypan blue; 72 h): 50 µM
